Laboratory results taken from ChEMBL document CHEMBL1157514, “3-Alkenyl-2-azetidinones as fatty acid amide hydrolase inhibitors” (Bioorg Med Chem Lett, 2008).
pIC50: −log10 of the molar value. Activity calls are given as the source filed them. The rule behind the calls is not given here.

Experiments:
[1] = biological target: T1, Fatty-acid amide hydrolase 1 (Homo sapiens) (UniProt O00519); experiment: Inhibition of human FAAH expressed in Escherichia coli at 1 mM
T1 sequence (whole entry): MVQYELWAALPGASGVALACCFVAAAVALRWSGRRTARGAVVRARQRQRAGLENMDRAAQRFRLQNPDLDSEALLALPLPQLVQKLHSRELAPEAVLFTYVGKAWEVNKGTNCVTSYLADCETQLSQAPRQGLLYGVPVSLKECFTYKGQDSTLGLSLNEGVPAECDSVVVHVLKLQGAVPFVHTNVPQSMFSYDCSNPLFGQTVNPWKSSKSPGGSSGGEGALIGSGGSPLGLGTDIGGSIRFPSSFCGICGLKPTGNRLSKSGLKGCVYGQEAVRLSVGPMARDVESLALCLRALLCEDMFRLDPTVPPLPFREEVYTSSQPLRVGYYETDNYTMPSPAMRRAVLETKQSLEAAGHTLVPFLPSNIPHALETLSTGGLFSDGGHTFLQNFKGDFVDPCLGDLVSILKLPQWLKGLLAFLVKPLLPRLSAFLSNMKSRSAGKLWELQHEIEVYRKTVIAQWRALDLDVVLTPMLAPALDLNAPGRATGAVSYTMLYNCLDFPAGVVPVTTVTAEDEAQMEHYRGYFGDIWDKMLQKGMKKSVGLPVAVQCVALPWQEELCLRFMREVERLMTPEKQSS
Summary of the method: (§1)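 Human FAAH expressed in E. coli, in Tris-HCl pH 7.4, was added on ice to compound or DMSO. [3H]-AEA was added (50,000 dpm; 2 µM final) in Tris-HCl with 0.1% BSA, then incubated 10 min at 37 °C. The reaction was stopped on ice with cold MeOH–CHCl3 (1:1) and centrifuged. [3H]-ethanolamine in the aqueous phase was counted by liquid scintillation, with no-enzyme blanks subtracted.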

[2] = biological target: T2, Fatty-acid amide hydrolase 1 (Homo sapiens, UniProt O00519); experiment: Inhibition of human FAAH expressed in Escherichia coli; summary of the method: as §1
T2 sequence (O00519 whole entry): T1 sequence (whole entry)

[3] = biological target: T3, Monoglyceride lipase (Homo sapiens) (UniProt Q99685); experiment: Inhibition of human MGL expressed in Escherichia coli at 1 mM
T3 sequence (whole entry): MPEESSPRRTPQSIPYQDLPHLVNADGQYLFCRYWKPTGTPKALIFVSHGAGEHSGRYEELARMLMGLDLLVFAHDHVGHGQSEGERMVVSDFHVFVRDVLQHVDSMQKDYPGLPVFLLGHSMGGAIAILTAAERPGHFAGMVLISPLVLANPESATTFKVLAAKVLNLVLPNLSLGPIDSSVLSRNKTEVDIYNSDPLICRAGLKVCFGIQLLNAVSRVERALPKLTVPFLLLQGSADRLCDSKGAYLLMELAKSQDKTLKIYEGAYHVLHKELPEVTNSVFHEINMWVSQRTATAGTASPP
Summary of the method: (§2)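 Human MGL expressed in E. coli was run in Tris-HCl pH 8 with [3H]-oleoylglycerol (50,000 dpm; 10 µM final) as substrate. Otherwise the radiometric hydrolysis protocol was similar: compound or DMSO, chloroform–methanol quench, scintillation counting of the aqueous phase, and subtraction of buffer-only blanks.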

Monoglyceride lipase = biological target: T4, Monoglyceride lipase (Homo sapiens, UniProt Q99685); experiment: Inhibition of human MGL expressed in Escherichia coli; summary of the method: as §2
T4 sequence (Q99685 whole entry): T3 sequence (whole entry)

Homo sapiens = organism: Homo sapiens; experiment: Selectivity ratio of IC50 for human FAAH over IC50 for human MGL
[4] = biological target: T5, Pancreatic elastase (Sus scrofa) (UniProt P08419+P00772); experiment: Inhibition of pig pancreatic elastase at 10 mM; format: protein assay
[5] = biological target: T5, Pancreatic elastase (Sus scrofa); experiment: Inhibition of pig pancreatic elastase at 5 mM; format: protein assay
[6] = biological target: T5, Pancreatic elastase (Sus scrofa); experiment: Inhibition of pig pancreatic elastase at 2.5 mM; format: protein assay
[7] = biological target: T5, Pancreatic elastase (Sus scrofa); experiment: Inhibition of pig pancreatic elastase at 0.1 mM; format: protein assay
[8] = biological target: T5, Pancreatic elastase (Sus scrofa); experiment: Inhibition of pig pancreatic elastase at 100 uM; format: protein assay
[9] = Inhibition of penicillin-binding protein R39 assessed as residual activity
Summary of the method: (§3)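 Compound (100 µM) was incubated with PBP (0.8–2.5 µM) for 16 h at 30 °C in 50 mM sodium phosphate pH 7 with 5% DMF; PBP2a and PBP5 also had 0.5 M NaCl. Free PBP was then labelled with 25 µM fluorescein-ampicillin for 45 min and the reaction stopped with SDS-PAGE loading buffer. Gel fluorescence was quantified, background subtracted, and residual activity given as % of initial (triplicate).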

[10] = Inhibition of penicillin-binding protein 2a assessed as residual activity at 100 uM after 16 hrs by SDS-PAGE; summary of the method: as §3
[11] = Inhibition of penicillin-binding protein 2x assessed as residual activity; summary of the method: as §3
[12] = Inhibition of penicillin-binding protein 5 assessed as residual activity at 100 uM after 16 hrs by SDS-PAGE; summary of the method: as §3

inhibition [1] | pIC50 [2] | inhibition [3] | SMILES | also measured
25.2% | – | 10.3% | C=CCCCC1(CCCC=C)CN([Si](C)(C)C(C)(C)C)C1=O | –
43.6% | – | 77.5% | C=CCC1CN([Si](C)(C)C(C)(C)C)C1=O (racemic) | –
49.5% | – | 69.9% | C=CCCC1CN([Si](C)(C)C(C)(C)C)C1=O (racemic) | –
76.9% | – | 54.9% | C=CCCCC1CN([Si](C)(C)C(C)(C)C)C1=O (racemic) | –

More lines, now with the values behind:

SMILES | inhibition [1] | pIC50 [2] | inhibition [3] | also measured
C=CCCCC1(CCCC=C)CNC1=O | 80.5% | 3.59 | 36.3% | –
C=CCCC(=O)N1CC(CCC=C)C1=O (racemic) | 103% | 4.66 | 58.1% | pIC50 (Monoglyceride lipase): 3.09; Ratio IC50 (Homo sapiens): 37; Activity [4]: inactive; Activity [5]: inactive; Activity [6]: inactive; Activity [7]: inactive
C=CCCC(=O)N1CC(CC=C)C1=O (racemic) | 96.5% | 4.21 | 46.4% | Activity [8]: Active; Activity [9]: 73%; Activity [10]: 87%; Activity [11]: 108%; Activity [12]: 104%
C=CCCCC1CN(C(=O)CCC=C)C1=O (racemic) | 101% | 5.35 | 62.1% | pIC50 (Monoglyceride lipase): 3.18; Ratio IC50 (Homo sapiens): 146; Activity [4]: inactive; Activity [5]: inactive; Activity [6]: inactive; Activity [7]: inactive
C=CCC1CNC1=O (racemic) | 56.6% | – | 15.6% | –
C=CCCC1CNC1=O (racemic) | 48% | – | 8.1% | –
C=CCCCC1CNC1=O (racemic) | 80.9% | – | 54.9% | –
